From ChEMBL document CHEMBL3861996, “Arylsulfonamide derivatives of (aryloxy)ethyl pyrrolidines and piperidines as α1-adrenergic receptor antagonist with uro-selective activity” (Bioorg Med Chem, 2016)

Legend:
[1] = target: T1, 5-hydroxytryptamine receptor 1A (Homo sapiens) (UniProt P08908); test: Displacement of [3H]-8-OH-DPAT from human 5-HT1A receptor expressed in CHO-K1 cell membranes at 1 uM after 1 hr by micro beta2 scintillation counting analysis
T1 sequence (whole entry): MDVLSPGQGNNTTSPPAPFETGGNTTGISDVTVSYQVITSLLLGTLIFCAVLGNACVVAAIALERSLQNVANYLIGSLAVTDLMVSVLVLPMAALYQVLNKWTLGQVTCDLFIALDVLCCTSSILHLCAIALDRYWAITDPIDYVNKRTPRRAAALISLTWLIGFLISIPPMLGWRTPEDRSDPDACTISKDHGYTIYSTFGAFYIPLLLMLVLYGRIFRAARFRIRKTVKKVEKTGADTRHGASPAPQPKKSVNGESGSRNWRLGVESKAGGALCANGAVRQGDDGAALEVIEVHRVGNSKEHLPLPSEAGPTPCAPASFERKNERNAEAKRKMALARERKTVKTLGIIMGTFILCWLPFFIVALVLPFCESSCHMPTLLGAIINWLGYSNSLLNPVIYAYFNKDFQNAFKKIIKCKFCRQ
How it was run: (§1)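 Membranes of CHO-K1 cells stably expressing human 5-HT1A or 5-HT7 receptor. Buffer 50 mM Tris–HCl, 0.1 mM EDTA, 10 mM MgCl2. Each compound screened at final 10 µM and 1 µM. Incubation at 37 °C, 1 h for 5-HT1A and 2 h for 5-HT7. Non-specific binding defined with 10 µM 5-HT (5-HT1A) or 10 µM methiothepine (5-HT7). Output is percent inhibition of specific binding.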

[2] = target: 5-hydroxytryptamine receptor 7 (Homo sapiens) (UniProt P34969); test: Displacement of [3H]-LSD from human 5-HT7 receptor expressed in CHO-K1 cell membranes at 1 uM after 2 hr by micro beta2 scintillation counting analysis; how it was run: as §1
5-hydroxytryptamine receptor 7 (Homo sapiens), sequence (P34969 whole entry): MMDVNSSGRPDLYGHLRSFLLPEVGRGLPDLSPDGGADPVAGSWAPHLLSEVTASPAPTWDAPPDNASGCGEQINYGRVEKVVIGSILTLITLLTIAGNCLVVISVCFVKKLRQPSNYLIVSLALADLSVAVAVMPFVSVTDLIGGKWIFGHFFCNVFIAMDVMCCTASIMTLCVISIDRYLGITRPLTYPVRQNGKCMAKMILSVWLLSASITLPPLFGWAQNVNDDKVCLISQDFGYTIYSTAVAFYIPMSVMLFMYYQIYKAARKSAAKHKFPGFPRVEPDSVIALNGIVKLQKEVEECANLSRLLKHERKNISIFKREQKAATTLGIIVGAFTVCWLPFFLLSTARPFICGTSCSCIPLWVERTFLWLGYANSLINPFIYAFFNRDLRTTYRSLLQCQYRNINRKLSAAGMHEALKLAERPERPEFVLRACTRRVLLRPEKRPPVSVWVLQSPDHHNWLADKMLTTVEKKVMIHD

[3] = target: 5-hydroxytryptamine receptor 7 (Homo sapiens) (UniProt P34969); test: Displacement of [3H]-LSD from human 5-HT7 receptor expressed in CHO-K1 cell membranes at 10 uM after 2 hr by micro beta2 scintillation counting analysis; settings: 0.1 uM, in the assay text read “at 0.1 uM” for “at 10 uM”; how it was run: as §1
Rattus norvegicus [4] = test: Hypotensive activity in normotensive anesthetized Wistar rat assessed as decrease in systolic blood pressure at 5 mg/kg, iv administered as single dose measured 60 mins post dose relative to control; assay type: functional; settings: 1 h
How it was run: (§2)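 Male Wistar rats (200–250 g), groups of six, anaesthetized with thiopental 70 mg/kg ip. Left carotid artery cannulated with heparinized saline-filled tubing for pressure recording. Compounds dissolved in water and given once iv. Blood pressure taken at 0 min (control) and over 60 min afterward. Data as mean ± SEM, analysed by one-way ANOVA with Dunnett's test against 0 min.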

Rattus norvegicus [5] = test: Hypotensive activity in normotensive anesthetized Wistar rat assessed as decrease in diastolic blood pressure at 5 mg/kg, iv administered as single dose measured 60 mins post dose relative to control; assay type: functional; settings: 1 h; how it was run: as §2
Rattus norvegicus [6] = test: Hypotensive activity in normotensive anesthetized Wistar rat assessed as decrease in systolic blood pressure at 2 mg/kg, iv administered as single dose measured 60 mins post dose relative to control; assay type: functional; settings: 1 h; how it was run: as §2
Rattus norvegicus [7] = test: Hypotensive activity in normotensive anesthetized Wistar rat assessed as decrease in diastolic blood pressure at 2 mg/kg, iv administered as single dose measured 60 mins post dose relative to control; assay type: functional; settings: 1 h; how it was run: as §2

Work on `COc1ccccc1OCCN1CCC(CNS(=O)(=O)c2cncc3ccccc23)CC1` yielded an inhibition [1] of 78%, an inhibition [2] of 89% and an inhibition [3] of 54%.

For `COc1ccccc1OCCN1CCC(NS(=O)(=O)c2cncc3ccccc23)CC1`, the inhibition [1] was 69%, the inhibition [2] was 87% and the inhibition [3] was 41%. The inhibition in vivo at 5 mg/kg (Rattus norvegicus [4]) was 6 to 11%, the inhibition in vivo at 5 mg/kg (Rattus norvegicus [5]) was 2 to 8% and the inhibition in vivo at 2 mg/kg (Rattus norvegicus [6]) was 4 to 10%. For the same compound, the inhibition in vivo at 2 mg/kg (Rattus norvegicus [7]) was 4 to 8%.

`COc1ccc(S(=O)(=O)NCC2CCN(CCOc3ccccc3OC)CC2)cc1OC` gave an inhibition [1] of 72%, an inhibition [2] of 52% and an inhibition [3] of 16%.

`CC(C)Oc1ccccc1OCCN1CCC(CNS(=O)(=O)c2cccc3cccnc23)CC1` showed an inhibition [1] of 61%, an inhibition [2] of 91% and an inhibition [3] of 51%.

Compound `CC(C)Oc1ccccc1OCCN1CCC(CNS(=O)(=O)c2cccc(Cl)c2F)CC1` has an inhibition [1] of 59%, an inhibition [2] of 90% and an inhibition [3] of 45%. For the same compound, the inhibition in vivo at 5 mg/kg (Rattus norvegicus [4]) was 2 to 5% and the inhibition in vivo at 2 mg/kg (Rattus norvegicus [6]) was 7%.
